In experiment [1] the target is T1, Serine/threonine-protein kinase Sgk1 (Homo sapiens) (UniProt O00141).
T1 sequence (whole entry): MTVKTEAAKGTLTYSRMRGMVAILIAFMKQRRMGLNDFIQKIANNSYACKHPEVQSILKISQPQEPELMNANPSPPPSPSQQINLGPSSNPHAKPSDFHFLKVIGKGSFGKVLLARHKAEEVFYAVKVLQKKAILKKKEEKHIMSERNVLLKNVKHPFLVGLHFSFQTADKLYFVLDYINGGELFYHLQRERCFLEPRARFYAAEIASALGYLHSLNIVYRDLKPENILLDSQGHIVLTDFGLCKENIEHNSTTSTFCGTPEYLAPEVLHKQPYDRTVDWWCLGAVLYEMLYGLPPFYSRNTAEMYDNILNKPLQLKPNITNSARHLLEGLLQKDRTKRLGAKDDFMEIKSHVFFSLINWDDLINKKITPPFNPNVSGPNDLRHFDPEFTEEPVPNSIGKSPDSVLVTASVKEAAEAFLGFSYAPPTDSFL
Nature of the experiment: Inhibition of human recombinant SGK1 at 40 nM in presence of ATP by radiometric assay relative to control.

Experiment [2] has as its target Epidermal growth factor receptor (Homo sapiens) (UniProt P00533). Nature of the experiment: Inhibition of human recombinant EGFR at 40 nM related to control ULK1.
In experiment [3] the target is Bone morphogenetic protein receptor type-1B (Homo sapiens) (UniProt O00238). Briefly: Inhibition of human recombinant BMPR1B at 40 nM in presence of ATP by radiometric assay relative to control. In a few lines:
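Part of a radiometric in vitro activity panel of 327 recombinant human kinases. Each kinase was tested in duplicate at one inhibitor concentration. Activity remaining was expressed as a percentage of the vehicle control, and percent inhibition was taken as 100 minus that value.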

Experiment [4] concerns the target T2, Serine/threonine-protein kinase D3 (Homo sapiens) (UniProt O94806).
T2 sequence (whole entry): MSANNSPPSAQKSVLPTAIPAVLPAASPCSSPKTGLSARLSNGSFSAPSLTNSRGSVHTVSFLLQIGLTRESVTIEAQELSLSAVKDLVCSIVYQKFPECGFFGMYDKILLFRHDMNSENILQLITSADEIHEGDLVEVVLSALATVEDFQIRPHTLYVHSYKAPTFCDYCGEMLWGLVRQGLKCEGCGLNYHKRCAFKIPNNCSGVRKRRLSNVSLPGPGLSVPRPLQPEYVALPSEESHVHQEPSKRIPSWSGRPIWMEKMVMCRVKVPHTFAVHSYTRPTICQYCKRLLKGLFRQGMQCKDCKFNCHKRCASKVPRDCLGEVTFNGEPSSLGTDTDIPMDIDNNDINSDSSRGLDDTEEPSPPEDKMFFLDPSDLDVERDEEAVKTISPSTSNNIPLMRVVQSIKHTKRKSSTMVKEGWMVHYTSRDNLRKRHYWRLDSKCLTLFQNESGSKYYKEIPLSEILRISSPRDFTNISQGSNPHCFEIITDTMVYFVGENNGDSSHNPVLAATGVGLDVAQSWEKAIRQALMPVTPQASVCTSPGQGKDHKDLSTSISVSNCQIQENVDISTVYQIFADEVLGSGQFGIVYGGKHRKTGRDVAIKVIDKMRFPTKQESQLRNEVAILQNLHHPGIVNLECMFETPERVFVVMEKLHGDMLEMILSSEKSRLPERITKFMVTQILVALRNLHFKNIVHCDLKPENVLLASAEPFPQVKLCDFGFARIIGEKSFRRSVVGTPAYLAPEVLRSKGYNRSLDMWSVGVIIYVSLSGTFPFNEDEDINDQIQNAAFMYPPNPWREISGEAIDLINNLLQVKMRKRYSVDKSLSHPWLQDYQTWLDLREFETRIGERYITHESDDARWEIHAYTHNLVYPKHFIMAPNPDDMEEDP
Nature of the experiment: Inhibition of human recombinant PKD3 at 40 nM related to control ULK1.

Experiment [5] concerns the target Macrophage-stimulating protein receptor (Homo sapiens) (UniProt Q04912). Briefly: Inhibition of human recombinant RON at 40 nM related to control ULK1.
For experiment [6], the target named is Cyclin-dependent kinase 2 (Homo sapiens) (UniProt P24941). Nature of the experiment: Inhibition of human recombinant CDK2 at 500 nM in presence of ATP by radiometric assay relative to control.
In experiment [7] the target is ALK tyrosine kinase receptor (Homo sapiens) (UniProt Q9UM73). Nature of the experiment: Inhibition of human recombinant ALK at 15 nM in presence of ATP by radiometric assay relative to control. In outline:
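Panel of 327 recombinant human kinases in radiometric activity assays, each screened in duplicate at a single inhibitor concentration; percent activity remaining relative to vehicle control, percent inhibition taken as 100 minus activity remaining.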

The target in experiment [8] is Mitogen-activated protein kinase kinase kinase 10 (Homo sapiens) (UniProt Q02779). Nature of the experiment: Inhibition of human recombinant MLK2 at 15 nM related to control ULK1.
Experiment [9] concerns the target T3, Serine/threonine-protein kinase 17A (Homo sapiens) (UniProt Q9UEE5).
T3 sequence (whole entry): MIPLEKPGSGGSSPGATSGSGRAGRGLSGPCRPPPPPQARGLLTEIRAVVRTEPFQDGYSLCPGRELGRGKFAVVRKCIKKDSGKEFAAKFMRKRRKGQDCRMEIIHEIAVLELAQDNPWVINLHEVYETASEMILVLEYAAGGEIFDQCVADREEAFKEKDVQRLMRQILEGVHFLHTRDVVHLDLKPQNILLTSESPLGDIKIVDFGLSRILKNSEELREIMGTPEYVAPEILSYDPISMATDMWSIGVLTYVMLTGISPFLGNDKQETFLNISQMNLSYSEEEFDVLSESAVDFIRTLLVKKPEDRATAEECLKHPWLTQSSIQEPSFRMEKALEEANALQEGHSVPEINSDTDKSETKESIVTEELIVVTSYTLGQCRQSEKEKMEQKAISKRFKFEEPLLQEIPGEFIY
Nature of the experiment: Inhibition of human recombinant DRAK1 at 15 nM in presence of ATP by radiometric assay relative to control.

Experiment [10] concerns the target Wee1-like protein kinase 2 (Homo sapiens) (UniProt P0C1S8). Nature of the experiment: Inhibition of human recombinant Wee1B at 15 nM in presence of ATP by radiometric assay relative to control.

SMILES strings stand for the structures.

Wee1-like protein kinase 2 (Homo sapiens), sequence (P0C1S8 whole entry, looked up): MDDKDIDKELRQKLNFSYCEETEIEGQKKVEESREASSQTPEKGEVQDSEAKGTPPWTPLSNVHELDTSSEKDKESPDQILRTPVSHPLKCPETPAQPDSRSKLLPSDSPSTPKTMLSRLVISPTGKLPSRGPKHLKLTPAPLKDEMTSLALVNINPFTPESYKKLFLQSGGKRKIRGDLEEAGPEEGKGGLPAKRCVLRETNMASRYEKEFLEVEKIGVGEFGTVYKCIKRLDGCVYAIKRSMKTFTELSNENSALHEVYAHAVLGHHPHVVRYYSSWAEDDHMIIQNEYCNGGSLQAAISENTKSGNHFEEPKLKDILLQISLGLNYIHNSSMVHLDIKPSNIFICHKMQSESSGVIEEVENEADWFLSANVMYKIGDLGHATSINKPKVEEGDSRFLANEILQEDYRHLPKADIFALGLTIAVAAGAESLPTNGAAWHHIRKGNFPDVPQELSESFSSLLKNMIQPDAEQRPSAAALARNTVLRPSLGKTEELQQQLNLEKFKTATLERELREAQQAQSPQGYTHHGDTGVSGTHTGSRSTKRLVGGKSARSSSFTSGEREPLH
Macrophage-stimulating protein receptor (Homo sapiens), sequence (Q04912 25-304 limits assumed): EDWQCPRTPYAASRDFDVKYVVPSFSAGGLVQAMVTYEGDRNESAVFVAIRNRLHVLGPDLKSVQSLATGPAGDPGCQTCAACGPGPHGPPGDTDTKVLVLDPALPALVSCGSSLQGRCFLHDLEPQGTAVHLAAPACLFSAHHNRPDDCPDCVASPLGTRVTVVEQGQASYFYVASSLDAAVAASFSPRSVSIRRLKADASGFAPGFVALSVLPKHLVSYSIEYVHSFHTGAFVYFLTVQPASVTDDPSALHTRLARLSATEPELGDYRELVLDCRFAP
Macrophage-stimulating protein receptor (Homo sapiens), sequence (Q04912 310-1400 limits assumed): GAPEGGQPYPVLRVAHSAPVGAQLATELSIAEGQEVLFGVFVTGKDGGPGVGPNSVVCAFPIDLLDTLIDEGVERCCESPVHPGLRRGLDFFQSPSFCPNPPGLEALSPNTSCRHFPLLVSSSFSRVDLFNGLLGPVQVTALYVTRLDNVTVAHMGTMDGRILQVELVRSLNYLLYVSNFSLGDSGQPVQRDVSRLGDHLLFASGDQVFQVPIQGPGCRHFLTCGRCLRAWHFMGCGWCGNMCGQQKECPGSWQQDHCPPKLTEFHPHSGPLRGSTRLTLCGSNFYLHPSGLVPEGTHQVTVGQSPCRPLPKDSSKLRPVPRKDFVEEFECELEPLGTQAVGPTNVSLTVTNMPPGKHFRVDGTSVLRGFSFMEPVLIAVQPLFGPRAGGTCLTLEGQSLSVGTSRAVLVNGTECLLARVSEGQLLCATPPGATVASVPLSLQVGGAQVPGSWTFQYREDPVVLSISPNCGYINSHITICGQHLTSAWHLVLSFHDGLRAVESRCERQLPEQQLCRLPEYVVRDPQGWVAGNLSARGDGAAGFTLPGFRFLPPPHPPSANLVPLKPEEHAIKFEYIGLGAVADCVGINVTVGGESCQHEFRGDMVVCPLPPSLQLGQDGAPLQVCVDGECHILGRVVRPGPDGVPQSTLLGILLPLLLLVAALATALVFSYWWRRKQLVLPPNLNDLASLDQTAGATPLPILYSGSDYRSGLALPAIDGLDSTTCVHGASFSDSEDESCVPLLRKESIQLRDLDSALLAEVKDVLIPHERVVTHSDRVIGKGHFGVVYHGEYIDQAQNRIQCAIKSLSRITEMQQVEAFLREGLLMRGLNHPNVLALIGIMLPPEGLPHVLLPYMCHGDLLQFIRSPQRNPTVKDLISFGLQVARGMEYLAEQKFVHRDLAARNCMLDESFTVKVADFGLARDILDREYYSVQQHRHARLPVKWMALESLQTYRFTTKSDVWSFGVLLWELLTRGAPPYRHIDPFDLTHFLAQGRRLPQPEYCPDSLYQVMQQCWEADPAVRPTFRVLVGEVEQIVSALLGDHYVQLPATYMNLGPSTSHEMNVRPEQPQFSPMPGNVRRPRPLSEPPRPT
ALK tyrosine kinase receptor (Homo sapiens), sequence (Q9UM73 19-1620 limits assumed): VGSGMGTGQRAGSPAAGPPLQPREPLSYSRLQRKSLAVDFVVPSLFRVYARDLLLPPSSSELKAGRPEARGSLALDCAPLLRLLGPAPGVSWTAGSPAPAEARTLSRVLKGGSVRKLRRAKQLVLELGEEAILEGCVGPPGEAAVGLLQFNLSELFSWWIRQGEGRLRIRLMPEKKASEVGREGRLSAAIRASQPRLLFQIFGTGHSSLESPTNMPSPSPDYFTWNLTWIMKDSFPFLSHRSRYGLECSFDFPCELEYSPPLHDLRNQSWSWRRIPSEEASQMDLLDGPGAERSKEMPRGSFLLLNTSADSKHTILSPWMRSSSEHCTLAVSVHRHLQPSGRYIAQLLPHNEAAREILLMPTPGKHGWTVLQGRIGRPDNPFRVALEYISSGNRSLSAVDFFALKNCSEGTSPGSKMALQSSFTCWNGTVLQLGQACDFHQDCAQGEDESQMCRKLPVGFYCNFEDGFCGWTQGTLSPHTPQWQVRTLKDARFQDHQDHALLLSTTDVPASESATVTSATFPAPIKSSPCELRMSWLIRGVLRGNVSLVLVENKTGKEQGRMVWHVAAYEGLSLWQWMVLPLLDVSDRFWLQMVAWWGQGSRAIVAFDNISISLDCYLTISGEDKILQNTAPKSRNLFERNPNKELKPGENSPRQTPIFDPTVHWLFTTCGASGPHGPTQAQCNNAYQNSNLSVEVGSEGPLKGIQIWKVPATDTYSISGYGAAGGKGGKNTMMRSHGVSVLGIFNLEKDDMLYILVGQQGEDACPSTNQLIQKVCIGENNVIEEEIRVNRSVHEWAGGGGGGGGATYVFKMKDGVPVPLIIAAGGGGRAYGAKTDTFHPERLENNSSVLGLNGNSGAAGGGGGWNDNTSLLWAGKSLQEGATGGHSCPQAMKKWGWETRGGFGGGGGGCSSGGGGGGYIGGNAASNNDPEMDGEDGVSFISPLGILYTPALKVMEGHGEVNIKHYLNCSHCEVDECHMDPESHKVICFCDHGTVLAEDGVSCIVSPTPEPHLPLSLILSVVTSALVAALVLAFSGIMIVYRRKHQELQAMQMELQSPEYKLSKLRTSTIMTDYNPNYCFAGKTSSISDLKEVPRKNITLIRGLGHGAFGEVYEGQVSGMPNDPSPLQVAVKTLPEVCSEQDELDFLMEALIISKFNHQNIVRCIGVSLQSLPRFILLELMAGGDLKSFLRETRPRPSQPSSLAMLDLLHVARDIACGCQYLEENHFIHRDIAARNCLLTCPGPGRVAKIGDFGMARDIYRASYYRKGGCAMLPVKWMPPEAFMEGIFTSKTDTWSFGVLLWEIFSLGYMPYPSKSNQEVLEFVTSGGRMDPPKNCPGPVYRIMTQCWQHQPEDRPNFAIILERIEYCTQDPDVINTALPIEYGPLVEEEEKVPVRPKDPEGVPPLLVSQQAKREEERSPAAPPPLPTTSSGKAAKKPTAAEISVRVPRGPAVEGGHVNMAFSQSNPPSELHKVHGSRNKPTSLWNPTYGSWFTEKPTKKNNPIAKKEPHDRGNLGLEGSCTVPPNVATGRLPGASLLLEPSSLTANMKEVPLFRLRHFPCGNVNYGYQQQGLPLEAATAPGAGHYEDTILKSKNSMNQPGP
Bone morphogenetic protein receptor type-1B (Homo sapiens), sequence (O00238 whole entry): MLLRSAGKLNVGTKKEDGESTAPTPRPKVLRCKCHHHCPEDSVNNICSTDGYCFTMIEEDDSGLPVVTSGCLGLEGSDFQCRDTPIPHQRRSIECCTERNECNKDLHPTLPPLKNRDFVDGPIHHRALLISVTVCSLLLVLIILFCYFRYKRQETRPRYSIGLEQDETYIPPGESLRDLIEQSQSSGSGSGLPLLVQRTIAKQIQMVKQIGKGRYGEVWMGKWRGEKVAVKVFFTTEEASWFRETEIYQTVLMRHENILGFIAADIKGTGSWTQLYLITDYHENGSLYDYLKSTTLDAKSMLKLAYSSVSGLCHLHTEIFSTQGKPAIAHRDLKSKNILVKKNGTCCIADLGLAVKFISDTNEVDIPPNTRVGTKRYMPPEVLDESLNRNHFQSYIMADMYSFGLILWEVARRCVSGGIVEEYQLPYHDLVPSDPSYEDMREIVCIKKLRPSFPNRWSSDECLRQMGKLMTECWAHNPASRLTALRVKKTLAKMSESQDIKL
Mitogen-activated protein kinase kinase kinase 10 (Homo sapiens), sequence (Q02779 whole entry, looked up): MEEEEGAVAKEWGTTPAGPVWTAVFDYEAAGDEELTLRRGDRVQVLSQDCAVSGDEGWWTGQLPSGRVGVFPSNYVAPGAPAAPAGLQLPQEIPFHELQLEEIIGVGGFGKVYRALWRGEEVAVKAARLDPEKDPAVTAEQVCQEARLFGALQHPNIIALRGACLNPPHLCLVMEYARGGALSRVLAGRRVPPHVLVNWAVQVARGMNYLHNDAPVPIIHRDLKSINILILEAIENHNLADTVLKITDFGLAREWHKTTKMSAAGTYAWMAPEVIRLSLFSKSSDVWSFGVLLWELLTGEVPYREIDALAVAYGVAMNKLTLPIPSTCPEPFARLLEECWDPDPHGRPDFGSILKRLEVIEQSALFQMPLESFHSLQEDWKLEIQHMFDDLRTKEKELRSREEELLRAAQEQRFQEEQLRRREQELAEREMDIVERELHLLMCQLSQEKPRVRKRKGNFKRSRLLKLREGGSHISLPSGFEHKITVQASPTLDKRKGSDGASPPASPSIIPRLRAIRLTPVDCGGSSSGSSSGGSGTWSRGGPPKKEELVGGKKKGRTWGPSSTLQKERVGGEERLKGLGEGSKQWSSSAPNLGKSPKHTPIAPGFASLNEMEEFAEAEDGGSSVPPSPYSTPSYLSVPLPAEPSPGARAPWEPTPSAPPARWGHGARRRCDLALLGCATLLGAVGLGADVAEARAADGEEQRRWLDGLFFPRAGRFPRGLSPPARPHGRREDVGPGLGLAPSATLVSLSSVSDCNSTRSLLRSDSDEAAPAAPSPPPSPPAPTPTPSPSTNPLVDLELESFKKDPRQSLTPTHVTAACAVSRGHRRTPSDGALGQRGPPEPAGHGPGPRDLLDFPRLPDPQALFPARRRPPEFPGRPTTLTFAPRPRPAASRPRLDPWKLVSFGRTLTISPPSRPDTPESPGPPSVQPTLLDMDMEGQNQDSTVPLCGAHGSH

As for `O=C(N[C@@H](C1CC1)C(F)(F)F)c1cc(-c2cnn3cc(-c4ccc(F)cc4)cnc23)cs1`, the inhibition – broadly, how much of the control response was suppressed – is 7% in experiment [1] and 0% in experiment [3]. The fold change (FC) in experiment [2] is 0; in [4], 0.1; in experiment [5] it was 0.
For `CNC(=O)c1ccccc1Oc1nc(Nc2cc(OC)c(OC)c(OC)c2)ncc1Br`, the inhibition in experiment [6] is 4%.
Consider `CC(C)[C@H](NC(=O)c1cc(-c2cnn3cc(-c4ccc(OCCN5CCCCC5)cc4)cnc23)cs1)C(F)(F)F`, for which the values for the inhibition in experiment [7], in [9] and in experiment [10] were 0%, 71% and 11%, respectively. For the same compound, the fold change (FC) in [8] is 0.14.
